Published values collected from several papers.
Lines come from different studies, so protocols differ.
CTSL: Procathepsin L (CTSL, Homo sapiens, UniProt P07711)
XDH: Xanthine dehydrogenase/oxidase (XDH, Bos taurus, UniProt P80457)
MAP4K5: Mitogen-activated protein kinase kinase kinase kinase 5 (MAP4K5, Homo sapiens, UniProt Q9Y4K4)
Adra1b: Alpha-1B adrenergic receptor (Adra1b, Rattus norvegicus, UniProt P15823)

Structure (SMILES)	target	test	setting	inhibition [%]
CC[C@H](NC(=O)OCc1ccccc1)C(=O)N[C@H](C(=O)N[C@@H](Cc1ccccc1)C(=O)N(C)N(C#N)CCC(N)=O)C(C)(C)C	CTSL	enzyme activity, inhibitor	50 µM	99
c1ccc(C(NCCNC(c2ccccc2)c2ccccc2)c2ccccc2)cc1	XDH	enzyme activity, inhibitor	10 µM	5
C#Cc1n[nH]c2c(-c3cn([C@@H](C)c4ccccn4)c(=O)[nH]c3=O)cc(F)cc12	Phosphatidylinositol 4-kinase beta (PI4KB, Homo sapiens, UniProt Q9UBF8)	enzyme activity, inhibitor	0.1 µM	9.3
CC[C@H](NC(=O)OCc1ccccc1)C(=O)N[C@H](C(=O)N[C@@H](CC(C)C)C(=O)N(C)N(C#N)CCC(N)=O)C(C)(C)C	CTSL	enzyme activity, inhibitor	50 µM	100
Cn1cc(-c2cc(F)cc(N3CCn4c(cc5c4CCCC5)C3=O)c2CO)cc(Nc2ccc(N3CCN(C4COC4)CC3)cn2)c1=O	MAP4K5	enzyme activity, inhibitor	0.1 µM	3
CC(C)N1CCC[C@H]1CNC(=O)c1cn(C2CCCC2)c(=O)c2c1c1ccccc1n2C	Adra1b	ligand displacement, radioligand	10 µM	-10
CC(C)C[C@H](NC(=O)[C@H]1O[C@@H]1C(=O)O)C(=O)NCCCCN=C(N)N	CTSL	enzyme activity, inhibitor	5 nM	39
Cn1cc(-c2cccc(N3CCc4c(sc5c4CC(C)(C)C5)C3=O)c2CO)cc(Nc2ccncn2)c1=O	Platelet-derived growth factor receptor alpha (PDGFRA, Homo sapiens, UniProt P16234)	enzyme activity, inhibitor	1 µM	5
N=C(N)c1ccc2cc(OC(=O)c3ccc(N=C(N)N)cc3)ccc2c1	CTSL	enzyme activity, inhibitor	10 µM	57
CC(C)Cn1cnc2c(N)nc3ccccc3c21	Adra1b	ligand displacement, radioligand	10 µM	40
COc1cc(Nc2ncc(F)c(Nc3ccc4c(n3)NC(=O)C(C)(C)O4)n2)cc(OC)c1OC	MAP4K5	binding, competition with immobilised ligand	10 µM	16
NC(=O)Cc1ccccc1	XDH	enzyme activity, inhibitor, absorbance	200 µg/mL	17.1
